We go through two compounds from ChEMBL document CHEMBL4828755, “A sulfonyl fluoride derivative inhibits EGFRL858R/T790M/C797S by covalent modification of the catalytic lysine” (Eur J Med Chem, 2021).

Activity calls are given as the source filed them. The calls are words filed in the database; no cut-off is given here.

In test [1] the target is Mitogen-activated protein kinase 14 (Homo sapiens) (UniProt Q16539). Put plainly: Inhibition of GST-tagged human full length recombinant p38 alpha expressed in Escherichia coli at 100 to 1000 nM by Z'-LYTE assay. To be noted: dose 100-1000 nM.
The target in test [2] is Platelet-derived growth factor receptor alpha (Homo sapiens) (UniProt P16234). Put plainly: Inhibition of GST-tagged human recombinant PDGFR alpha (550 to 1089 residues) expressed in baculovirus expression system at 100 to 1000 nM by Z'-LYTE assay. To be noted: dose 100-1000 nM.
Test [3] concerns the target Vascular endothelial growth factor receptor 2 (Homo sapiens) (UniProt P35968). Briefly: Inhibition of His-tagged human recombinant VEGFR2 (789 to 1356 residues) expressed in baculovirus expression system at 100 to 1000 nM by Z'-LYTE assay. The conditions noted are these: dose 100-1000 nM. In a few lines: (§1)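 Z'-LYTE FRET kinase panel; phosphorylation of a reference peptide measured with ATP at each enzyme's Km. Compounds tested in 1% DMSO at 0.1 and/or 1 μM. Values are means of two independent experiments with standard deviations.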

Test [4] has as its target Fibroblast growth factor receptor 4 (Homo sapiens) (UniProt P22455). Put plainly: Inhibition of His-tagged human recombinant FGFR4 ([…] residues) expressed in baculovirus expression system at 100 to 1000 nM by Z'-LYTE assay. The conditions noted are these: dose 100-1000 nM. In a few lines:
as §1

Test [5] has as its target Tyrosine-protein kinase JAK1 (Homo sapiens) (UniProt P23458). Put plainly: Inhibition of GST-tagged human recombinant JAK1 (866 to 1154 residues) expressed in baculovirus expression system at 100 to 1000 nM by Z'-LYTE assay. To be noted: dose 100-1000 nM.
Test [6] deals with Vascular endothelial growth factor receptor 2 (Homo sapiens) (UniProt P35968). Briefly: Inhibition of His-tagged human recombinant VEGFR2 (789 to 1356 residues) expressed in baculovirus expression system at 1 uM by Z'-LYTE assay. In a few lines: as §1
Test [7] concerns Epidermal growth factor receptor (Homo sapiens), P00533 [L858R,T790M,C797S]. Briefly: Inhibition of EGFR L858R/T790M/C797S triple mutant (unknown origin) expressed in mouse Ba/F3 cells assessed as inhibition of EGF-stimulated receptor phosphorylation at 1 uM incubated for 4 hrs followed by washing with buffer solution and later incubation in drug-free medium for 2 to 8 hrs followed by EGF stimulation by western blot analysis. Format: cell-based. To be noted: BaF3. In a few lines:
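Ba/F3 cells expressing EGFR L858R/T790M/C797S exposed to 1 μM for 4 h, washed extensively with PBS, and allowed to recover in fresh drug-free medium for 2, 4 or 8 h. Cells then stimulated with 100 ng/ml EGF for 10 min. pEGFR (Tyr1068), total EGFR and actin detected by western blot.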
(In western blotting, separated proteins are transferred to a membrane and probed.)

Test [8] deals with Fibroblast growth factor receptor 4 (Homo sapiens) (UniProt P22455). Briefly: Inhibition of His-tagged human recombinant FGFR4 ([…] residues) expressed in baculovirus expression system at 1 uM by Z'-LYTE assay. In a few lines:
as §1

The test system of test [9] is Epidermal growth factor receptor (Homo sapiens), P00533 [L858R,T790M,C797S]. Put plainly: Inhibition of EGFR L858R/T790M/C797S triple mutant (unknown origin) expressed in mouse Ba/F3 cells assessed as inhibition of EGF-stimulated receptor phosphorylation at 500 nM incubated for 4 hrs followed by EGF stimulation for 10 mins by western blot analysis. To be noted: BaF3, time 250.0 min. Type of test: cell-based. In a few lines:
(§2)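 Ba/F3 cells expressing EGFR L858R/T790M/C797S were treated for 4 h across increasing concentrations (DMSO ≤0.1%), then stimulated with 100 ng/ml EGF for 10 min. Lysates were immunoblotted for pEGFR (Tyr1068), EGFR and actin.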

Test [10] addresses Tyrosine-protein kinase Blk (Homo sapiens) (UniProt P51451). Put plainly: Inhibition of His-tagged human full length recombinant BLK expressed in baculovirus expression system at 1 uM by Z'-LYTE assay. In a few lines:
as §1

Test [11] deals with AMP-activated protein kinase, AMPK (Homo sapiens) (UniProt P54646+O43741+P54619+Q9UGJ0+Q9Y478+Q13131+Q9UGI9). Put plainly: Inhibition of human recombinant AMPK at 1 uM by Z'-LYTE assay. Type of test: protein-complex assay. In a few lines: as §1
In test [12] the target is Cyclin-dependent kinase 5 (Homo sapiens) (UniProt Q00535). Briefly: Inhibition of GST/His-tagged human full length recombinant CDK5 expressed in baculovirus expression system at 1 uM by Z'-LYTE assay. In a few lines:
as §1

Test [13] concerns Epidermal growth factor receptor (Homo sapiens), P00533 [L858R,T790M,C797S]. Briefly: Inhibition of EGFR L858R/T790M/C797S triple mutant (unknown origin) expressed in mouse Ba/F3 cells assessed as inhibition of EGF-stimulated receptor phosphorylation incubated for 4 hrs followed by EGF stimulation for 10 mins by western blot analysis. Format: cell-based. To be noted: BaF3, dose 10-1000 nM, time 250.0 min. In a few lines: as §2

The target of test [14] is Platelet-derived growth factor receptor alpha (Homo sapiens) (UniProt P16234). Briefly: Inhibition of GST-tagged human recombinant PDGFR alpha (550 to 1089 residues) expressed in baculovirus expression system at 1 uM by Z'-LYTE assay. In a few lines: as §1
In test [15] the target is Proto-oncogene tyrosine-protein kinase Src (Homo sapiens) (UniProt P12931). Briefly: Inhibition of C-terminal His-tagged human recombinant SRC expressed in baculovirus expression system at 1 uM by Z'-LYTE assay. In a few lines: as §1
The target in test [16] is RAC-beta serine/threonine-protein kinase (Homo sapiens) (UniProt P31751). Put plainly: Inhibition of His-tagged full length human recombinant AKT2 expressed in baculovirus expression system at 1 uM by Z'-LYTE assay. In a few lines: as §1
Test [17] deals with Epidermal growth factor receptor (Homo sapiens), P00533 [L858R,T790M,C797S]. Put plainly: Covalent binding affinity to recombinant EGFR L858R/T790M/C797S triple mutant (unknown origin) assessed as Lys745 sulfonylation in tryptic digested peptide IPVAIK745ELR at enzyme:compound molar concentration ratio of 1:5 incubated for 1 hr and measured following tryptic digestion by LC-HRMS analysis. In a few lines: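 Recombinant triple-mutant EGFR co-incubated with inhibitor at 1:5 molar ratio for 1 h in Kinase Buffer A (50 mM HEPES pH 7.5, 10 mM MgCl2, 1 mM EGTA, 0.01% Brij-35); DMSO vehicle control. Reduced with DTT (15 min, 60°C), alkylated with iodoacetamide, trypsin-digested overnight at 37°C (1:10 trypsin:protein), C18 cleanup, analysed by LC-HRMS in ESI positive mode.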

Chain of Fibroblast growth factor receptor 4 (Homo sapiens) (P22455 22-802 limits assumed): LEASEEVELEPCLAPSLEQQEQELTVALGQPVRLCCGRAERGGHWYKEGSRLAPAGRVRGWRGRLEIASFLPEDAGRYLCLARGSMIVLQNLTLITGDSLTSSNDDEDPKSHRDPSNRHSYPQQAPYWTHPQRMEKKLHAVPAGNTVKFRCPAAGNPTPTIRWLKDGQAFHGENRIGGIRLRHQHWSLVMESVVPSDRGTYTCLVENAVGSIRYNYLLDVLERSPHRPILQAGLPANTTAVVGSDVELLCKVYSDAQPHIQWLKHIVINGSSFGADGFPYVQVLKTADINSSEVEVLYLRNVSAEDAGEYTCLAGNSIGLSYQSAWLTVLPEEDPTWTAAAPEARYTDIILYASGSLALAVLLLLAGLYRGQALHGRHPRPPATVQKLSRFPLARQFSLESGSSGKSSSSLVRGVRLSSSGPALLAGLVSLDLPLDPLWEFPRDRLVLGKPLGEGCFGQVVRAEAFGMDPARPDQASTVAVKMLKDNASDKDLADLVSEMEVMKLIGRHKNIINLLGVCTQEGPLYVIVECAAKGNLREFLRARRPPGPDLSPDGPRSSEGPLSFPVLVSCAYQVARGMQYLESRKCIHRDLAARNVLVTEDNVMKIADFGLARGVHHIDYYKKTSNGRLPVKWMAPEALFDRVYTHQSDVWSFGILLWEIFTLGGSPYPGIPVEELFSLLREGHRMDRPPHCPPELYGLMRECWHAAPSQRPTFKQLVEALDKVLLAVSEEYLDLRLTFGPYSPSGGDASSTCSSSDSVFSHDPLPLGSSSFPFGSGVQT
Chain of Vascular endothelial growth factor receptor 2 (Homo sapiens) (P35968 whole entry, the tested form may be a part): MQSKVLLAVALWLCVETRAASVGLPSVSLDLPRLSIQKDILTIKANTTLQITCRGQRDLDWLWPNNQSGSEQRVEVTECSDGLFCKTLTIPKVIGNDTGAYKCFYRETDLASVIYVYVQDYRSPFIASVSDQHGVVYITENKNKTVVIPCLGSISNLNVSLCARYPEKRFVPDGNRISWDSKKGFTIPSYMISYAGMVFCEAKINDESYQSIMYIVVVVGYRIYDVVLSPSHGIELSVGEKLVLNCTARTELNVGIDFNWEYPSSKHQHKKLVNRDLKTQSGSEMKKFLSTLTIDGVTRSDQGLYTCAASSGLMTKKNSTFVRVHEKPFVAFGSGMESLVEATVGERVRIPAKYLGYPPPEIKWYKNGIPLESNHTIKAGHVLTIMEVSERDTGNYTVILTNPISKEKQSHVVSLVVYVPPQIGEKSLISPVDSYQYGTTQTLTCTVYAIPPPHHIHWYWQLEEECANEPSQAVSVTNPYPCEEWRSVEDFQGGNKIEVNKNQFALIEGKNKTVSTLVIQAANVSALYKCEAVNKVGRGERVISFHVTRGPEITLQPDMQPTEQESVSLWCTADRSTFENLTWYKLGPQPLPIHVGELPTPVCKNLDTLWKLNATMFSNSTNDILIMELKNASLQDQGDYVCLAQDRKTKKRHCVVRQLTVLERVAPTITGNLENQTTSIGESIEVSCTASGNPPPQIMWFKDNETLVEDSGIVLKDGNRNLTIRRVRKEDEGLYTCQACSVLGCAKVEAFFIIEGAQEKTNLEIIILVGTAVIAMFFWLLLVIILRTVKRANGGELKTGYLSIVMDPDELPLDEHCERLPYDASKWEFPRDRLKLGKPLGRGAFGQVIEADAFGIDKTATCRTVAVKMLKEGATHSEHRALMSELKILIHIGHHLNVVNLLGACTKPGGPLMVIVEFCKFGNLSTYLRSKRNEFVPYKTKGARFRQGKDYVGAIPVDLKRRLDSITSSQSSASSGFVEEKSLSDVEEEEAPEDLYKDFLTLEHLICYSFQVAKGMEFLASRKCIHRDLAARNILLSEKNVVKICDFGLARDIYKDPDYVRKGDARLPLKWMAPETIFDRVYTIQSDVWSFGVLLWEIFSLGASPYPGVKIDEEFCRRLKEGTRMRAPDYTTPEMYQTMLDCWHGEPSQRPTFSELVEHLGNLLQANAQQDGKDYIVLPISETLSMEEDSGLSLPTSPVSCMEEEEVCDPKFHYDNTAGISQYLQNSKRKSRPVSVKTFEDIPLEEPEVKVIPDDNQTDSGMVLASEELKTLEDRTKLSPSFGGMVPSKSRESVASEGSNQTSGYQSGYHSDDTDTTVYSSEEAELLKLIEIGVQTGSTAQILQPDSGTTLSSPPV
Chain of Platelet-derived growth factor receptor alpha (Homo sapiens) (P16234 whole entry, the tested form may be a part): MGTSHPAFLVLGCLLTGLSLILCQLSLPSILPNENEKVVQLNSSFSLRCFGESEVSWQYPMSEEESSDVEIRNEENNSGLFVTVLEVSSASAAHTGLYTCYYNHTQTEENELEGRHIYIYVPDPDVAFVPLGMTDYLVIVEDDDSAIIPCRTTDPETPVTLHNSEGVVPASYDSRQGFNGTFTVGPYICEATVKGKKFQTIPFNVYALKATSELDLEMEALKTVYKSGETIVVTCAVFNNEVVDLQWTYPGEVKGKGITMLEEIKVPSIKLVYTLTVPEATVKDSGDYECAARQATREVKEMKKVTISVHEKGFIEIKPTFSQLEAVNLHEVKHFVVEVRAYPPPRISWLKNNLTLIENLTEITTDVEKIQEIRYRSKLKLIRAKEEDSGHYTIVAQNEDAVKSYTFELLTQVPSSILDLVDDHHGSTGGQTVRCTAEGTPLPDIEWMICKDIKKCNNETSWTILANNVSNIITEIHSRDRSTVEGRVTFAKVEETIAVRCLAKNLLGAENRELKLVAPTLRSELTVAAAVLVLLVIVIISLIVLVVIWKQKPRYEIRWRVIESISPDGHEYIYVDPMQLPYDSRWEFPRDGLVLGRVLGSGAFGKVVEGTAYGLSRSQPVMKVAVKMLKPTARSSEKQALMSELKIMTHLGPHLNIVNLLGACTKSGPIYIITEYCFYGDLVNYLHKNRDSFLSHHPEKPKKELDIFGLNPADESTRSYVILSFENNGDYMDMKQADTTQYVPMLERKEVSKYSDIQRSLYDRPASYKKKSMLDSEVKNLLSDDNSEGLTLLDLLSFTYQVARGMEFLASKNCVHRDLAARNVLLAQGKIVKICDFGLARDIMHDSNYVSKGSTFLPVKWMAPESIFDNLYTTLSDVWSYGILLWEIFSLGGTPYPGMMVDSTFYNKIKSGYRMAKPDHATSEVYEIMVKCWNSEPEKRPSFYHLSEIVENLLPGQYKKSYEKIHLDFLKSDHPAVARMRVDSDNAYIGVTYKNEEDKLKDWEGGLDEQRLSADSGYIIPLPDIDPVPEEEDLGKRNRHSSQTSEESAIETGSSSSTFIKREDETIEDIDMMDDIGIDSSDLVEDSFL
Chain of Cyclin-dependent kinase 5 (Homo sapiens) (Q00535 whole entry, looked up): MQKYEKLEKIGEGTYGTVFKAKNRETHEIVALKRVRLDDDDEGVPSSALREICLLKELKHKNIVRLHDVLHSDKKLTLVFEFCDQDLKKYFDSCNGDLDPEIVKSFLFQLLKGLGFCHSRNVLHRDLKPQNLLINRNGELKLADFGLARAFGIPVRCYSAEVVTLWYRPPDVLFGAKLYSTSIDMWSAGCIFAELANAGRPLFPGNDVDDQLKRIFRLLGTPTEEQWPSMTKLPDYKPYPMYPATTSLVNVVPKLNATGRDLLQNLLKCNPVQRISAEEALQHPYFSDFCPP
Chain of Mitogen-activated protein kinase 14 (Homo sapiens) (Q16539 whole entry, the tested form may be a part): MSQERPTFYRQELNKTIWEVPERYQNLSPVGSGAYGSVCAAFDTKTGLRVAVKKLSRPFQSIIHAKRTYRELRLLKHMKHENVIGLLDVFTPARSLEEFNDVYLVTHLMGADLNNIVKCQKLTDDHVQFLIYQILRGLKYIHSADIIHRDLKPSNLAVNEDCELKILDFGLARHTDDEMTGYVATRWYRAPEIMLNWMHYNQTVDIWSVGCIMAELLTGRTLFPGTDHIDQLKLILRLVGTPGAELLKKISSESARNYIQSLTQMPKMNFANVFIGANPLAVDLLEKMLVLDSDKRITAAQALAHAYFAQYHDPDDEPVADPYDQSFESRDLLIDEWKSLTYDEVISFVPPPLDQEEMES
Chain of Proto-oncogene tyrosine-protein kinase Src (Homo sapiens) (P12931 2-536 limits assumed): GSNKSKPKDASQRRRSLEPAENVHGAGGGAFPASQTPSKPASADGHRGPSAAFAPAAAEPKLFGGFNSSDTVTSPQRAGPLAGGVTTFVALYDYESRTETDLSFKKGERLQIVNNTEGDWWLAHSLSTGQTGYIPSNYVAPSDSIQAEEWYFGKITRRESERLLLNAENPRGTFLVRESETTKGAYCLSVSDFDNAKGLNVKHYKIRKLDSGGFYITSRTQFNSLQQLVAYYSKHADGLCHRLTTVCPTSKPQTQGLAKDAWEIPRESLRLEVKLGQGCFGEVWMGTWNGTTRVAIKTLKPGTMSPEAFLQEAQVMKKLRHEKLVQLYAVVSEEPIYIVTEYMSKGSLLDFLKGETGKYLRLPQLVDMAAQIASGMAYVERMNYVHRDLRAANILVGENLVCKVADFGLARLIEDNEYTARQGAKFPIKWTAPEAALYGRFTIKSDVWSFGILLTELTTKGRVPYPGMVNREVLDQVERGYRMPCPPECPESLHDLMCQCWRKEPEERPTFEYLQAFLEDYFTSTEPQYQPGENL
Chain of RAC-beta serine/threonine-protein kinase (Homo sapiens) (P31751 whole entry): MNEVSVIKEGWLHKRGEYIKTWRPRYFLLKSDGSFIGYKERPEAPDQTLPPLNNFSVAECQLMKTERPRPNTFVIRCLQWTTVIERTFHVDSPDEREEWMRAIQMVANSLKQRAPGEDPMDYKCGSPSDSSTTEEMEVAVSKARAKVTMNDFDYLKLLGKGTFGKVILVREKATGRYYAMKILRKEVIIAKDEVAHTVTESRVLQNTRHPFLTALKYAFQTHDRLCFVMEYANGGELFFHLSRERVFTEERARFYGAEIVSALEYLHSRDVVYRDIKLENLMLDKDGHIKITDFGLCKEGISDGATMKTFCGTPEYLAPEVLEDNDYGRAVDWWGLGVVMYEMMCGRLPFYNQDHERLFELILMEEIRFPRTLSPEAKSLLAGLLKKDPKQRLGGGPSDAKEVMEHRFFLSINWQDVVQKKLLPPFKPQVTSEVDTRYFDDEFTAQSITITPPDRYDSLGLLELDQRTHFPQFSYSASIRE

On to `C#CCNC(=O)c1cc(Nc2cc(C3CC3)[nH]n2)nc(N2CCN(Cc3ccc(S(=O)(=O)F)cc3)CC2)n1`, for which the inhibition result in test [1], in test [2], in test [3], in test [4] and in test [5] was “inactive” in each case.

For `COc1cc(N2CCN(C(C)=O)CC2)ccc1Nc1ncc(Cl)c(Nc2ccc(NCc3ccc(S(=O)(=O)F)cc3)cc2)n1`, the inhibition (commonly the relative decrease from the control value, in per cent) in test [6] is less than 25%; in [8], less than 25%; in [9], 100%; in test [10], 100%; in [11] it was 100%; in test [12], 90%. Also, the inhibition entry in test [13] is “Dose-Dependent Effect”; in test [14], less than 25%; in test [15] it was 100%; in test [16], 90%. In test [7], the inhibition entry is “inactive”. Also, the outcome in test [17] was Active.
